Screening data deposited in PubChem by The Scripps Research Institute Molecular Screening Center.
Shown are actives, neighbours in structure and some others; about 0.58% of the full set was active somewhere.
OXTR ag – agonists of human oxytocin receptor. P30559. CHO-OTR cells, Fluo-8 calcium fluorescence; normalized: DMSO 0%, oxytocin 100%. activation, % at 3 µM. actives 0.32% (n = 320,000). AID 2435;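 active means activation above the mean of all tested compounds plus 3 SD, cutoff set per screening run, cut at about 20% in these data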;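 further: peak over basal fluorescence ratio from a 100 s FLIPR kinetic read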
Target sequence (P30559 whole entry, looked up): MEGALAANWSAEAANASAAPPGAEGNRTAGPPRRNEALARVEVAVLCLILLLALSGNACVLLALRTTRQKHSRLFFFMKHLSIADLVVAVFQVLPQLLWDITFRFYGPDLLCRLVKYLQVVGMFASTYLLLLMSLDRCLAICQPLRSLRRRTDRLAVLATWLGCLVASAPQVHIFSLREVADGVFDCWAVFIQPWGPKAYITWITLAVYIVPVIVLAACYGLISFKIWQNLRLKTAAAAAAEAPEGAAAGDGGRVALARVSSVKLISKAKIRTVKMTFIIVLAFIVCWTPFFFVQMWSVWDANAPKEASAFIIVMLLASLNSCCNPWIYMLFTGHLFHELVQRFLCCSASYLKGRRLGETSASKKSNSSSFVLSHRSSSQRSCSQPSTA
OXTR potentiator – potentiates the human oxytocin receptor response; P30559; actives 0.061% (n = 320,000); AID 2445; activation, % at 3 µM; CHO-OTR cells, Fluo-8 calcium fluorescence, potentiator mode; 0% = oxytocin EC15, 100% = EC100;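 active means activation above that plate's cutoff, the mean activation of tested compounds plus 3 SD, cut at about 6.6% in these data, passing the limit was not always enough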
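test system = CHO-OTR cells, human receptor | compound = single-point 3.0 µM | schedule = 6 min compound pre-incubation at room temperature, 100 s kinetic read | signal = Fluo-8 no-wash calcium dye fluorescence, excitation 470-495 nm, emission 515-575 nm | repeats = single well per compound, singlicate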
zfTRPN1 agonist – activates the zebrafish TRPN1 channel; HEK293 zebrafish TRPN1-YFP, Fluo-8 calcium fluorescence; 100% = response to 87 µM carbachol; activation, % at 3 µM; actives 0.18% (n = 220,000);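 active means activation above its plate's cutoff, the mean activation of test wells on that plate plus 3 SD, cut at about 19% in these data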
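Material – zebrafish TRPN1-YFP in HEK293 cells · Doses – 3 µM single point · Schedule – dye 1 h 37 °C plus 30 min RT · Signal – Fluo-8 calcium fluorescence, excitation 470-495 nm, emission 515-575 nm · Read-out – % activation versus carbachol response · Control set – carbachol high, DMSO low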
V1R ag counter – counter-screen for oxytocin receptor agonists: human V1a receptor agonists; P37288; actives 0.25% (n = 320,000); activation, % at 3 µM; CHO-V1R cells, Fluo-8 calcium fluorescence, agonist mode; 0% DMSO, 100% 3 nM vasopressin;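 active means activation above the mean activation of all tested compounds plus 3 SD, per screening run, cut at about 20% in these data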;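 further: signal is peak over basal fluorescence ratio across a 100 second FLIPR read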
Target sequence (P37288 whole entry, looked up): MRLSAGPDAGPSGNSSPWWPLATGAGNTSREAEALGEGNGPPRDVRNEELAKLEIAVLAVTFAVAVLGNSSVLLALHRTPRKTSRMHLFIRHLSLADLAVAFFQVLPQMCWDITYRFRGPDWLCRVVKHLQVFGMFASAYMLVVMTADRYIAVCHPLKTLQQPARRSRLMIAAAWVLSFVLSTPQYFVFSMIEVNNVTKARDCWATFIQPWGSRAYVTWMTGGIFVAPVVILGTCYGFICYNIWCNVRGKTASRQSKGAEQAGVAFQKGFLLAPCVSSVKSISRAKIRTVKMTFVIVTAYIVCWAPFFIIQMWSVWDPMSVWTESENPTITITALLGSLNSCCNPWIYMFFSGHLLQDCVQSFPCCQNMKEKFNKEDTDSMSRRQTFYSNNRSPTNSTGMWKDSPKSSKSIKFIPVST
TRPML3 agonist – agonists of human TRPML3 channel | Q8TDD5 | HEK293 TRPML3-YFP, Fluo-8 calcium fluorescence; 100% = the carbachol control signal | activation, % at 3 µM | actives 0.29% (n = 220,000);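 active means activation above its plate's cutoff, the mean activation of the plate's test wells plus 3 SD, cut at about 12% in these data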
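Test system: TRPML3-YFP stable HEK293 cells. Doses: single point at 3 µM. Incubation: dye loading 1 h 37 °C then 30 min ambient, 125 s read. Signal: Fluo-8 calcium dye fluorescence, ex 470-495, em 515-575 nm. Measure: percent activation from peak-to-basal fluorescence ratio, scaled between DMSO and carbachol.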
V1R ag confirm – confirmation of human vasopressin V1a receptor agonists | activation, % at 3 µM | actives 20% (n = 180) | CHO-V1R cells, Fluo-8 calcium fluorescence, agonist | shares compounds with V1R ag counter;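 active means average activation exceeds primary screen hit cutoff, cut at about 21% in these data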;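 further: peak over basal fluorescence ratio during a 100 s FLIPR read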
OXTR counter – counter-screen for V1a receptor agonists: oxytocin receptor agonists; shares compounds with V1R ag counter; CHO-OTR cells, Fluo-8 calcium fluorescence, agonist; activation, % at 3 µM; actives 10% (n = 180); AID 434969;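 active means mean activation over three repeats above the cutoff from the earlier oxytocin receptor agonist screen, cut at about 20% in these data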;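 further: peak over minimum fluorescence ratio within a 100 second FLIPR read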
Of the large screens only hits and unclear results are named; the others gave an inactive call (follow-up assays come after a bar, where shown).

CCn1c(SCC(=O)Nc2ccc(C)cc2)nc(O)cc1=O	none
COc1ccc(/C=C2\SC(=S)N(CCC(=O)N3CCCCC3)C2=O)cc1	none (no result: zfTRPN1 agonist, TRPML3 agonist)
CCSc1ccc2c(c1)N(CCCN1CCN(C)CC1)c1ccccc1S2	none (no result: zfTRPN1 agonist, TRPML3 agonist)
CC1CCC(NC(=O)Cn2c(=O)oc3ccccc32)CC1 (stereo unspecified)	none (no result: zfTRPN1 agonist, TRPML3 agonist)
CC1(C)CC(=O)C(C(C2=C(O)CC(C)(C)CC2=O)c2ccc(Cl)c([N+](=O)[O-])c2)C(=O)C1 (stereo unspecified)	V1R ag counter 48 | V1R ag confirm inactive | OXTR counter inactive
COc1ccccc1N1C(=O)c2cccc3c(N(C)CCO)ccc(c23)C1=O	V1R ag counter 31.4 (no result: zfTRPN1 agonist, TRPML3 agonist) | V1R ag confirm inactive | OXTR counter inactive
COC(=O)C(NC(=O)c1ccccc1Cl)(Nc1ncc(S(=O)(=O)c2ccc([N+](=O)[O-])cc2)s1)C(F)(F)F (stereo unspecified)	V1R ag counter 28 | V1R ag confirm inactive | OXTR counter inactive
C=CCC1(CC=C)CCCN1Cc1nc(COc2ccccc2)no1	none
O=C(COc1ccccc1[N+](=O)[O-])N/N=C/c1ccc(O)c([N+](=O)[O-])c1	V1R ag counter 67 | V1R ag confirm inactive | OXTR counter inactive
COc1ccc(NC(=O)CSc2ccc3c4c(cccc24)C(=O)c2ccccc2-3)cc1	none
C#CCOCCOCCOCCNc1nc(N2CCN(C(=O)CCCCCCCCCCNC(=O)[C@@H](CCC(=O)O)n3cc(CCCCCN)nn3)CC2)nc(N2CCN(C(=O)CCCCCCCCCCNC(=O)[C@H]([C@@H](C)CC)n3cc(CCCCCN)nn3)CC2)n1	none (no result: zfTRPN1 agonist, TRPML3 agonist)
O=C(Nc1nnc(-c2ccc3c(c2)CCCC3)o1)c1ccccc1	V1R ag counter 34 | V1R ag confirm inactive | OXTR counter inactive
C#CCOCCOCCOCCNc1nc(N2CCN(C(=O)CCCCCCCCCCNC(=O)[C@H](CCCCN)n3cc(CCCC(=O)O)nn3)CC2)nc(N2CCN(C(=O)CCCCCCCCCCNC(=O)[C@@H]([C@H](C)O)n3cc(C)nn3)CC2)n1	V1R ag counter 21 (no result: zfTRPN1 agonist, TRPML3 agonist) | V1R ag confirm inactive | OXTR counter inactive
COc1cccc(C(=O)Oc2cc(N)n(S(=O)(=O)c3ccc(C)cc3)n2)c1OC	V1R ag counter 28 | V1R ag confirm inactive | OXTR counter inactive
C[C@H](CO)N1C[C@H](C)[C@@H](CN(C)S(=O)(=O)c2ccccc2)Oc2c(NC(=O)CCC(F)(F)F)cccc2C1=O	none (no result: zfTRPN1 agonist, TRPML3 agonist)
C#CCOCCOCCOCCNc1nc(N2CCN(C(=O)CCCCCCCCCCNC(=O)[C@H](CCCCN)n3cc(C)nn3)CC2)nc(N2CCN(C(=O)CCCCCCCCCCNC(=O)[C@H](CCCCN)n3cc(CCCC(=O)O)nn3)CC2)n1	none (no result: zfTRPN1 agonist, TRPML3 agonist)
COc1cc(/C=C2\SC(=O)N(CC(=O)Nc3ccccc3F)C2=O)cc(Cl)c1O	V1R ag counter 22 (no result: zfTRPN1 agonist, TRPML3 agonist) | V1R ag confirm 67 | OXTR counter 60
CCC(NS(=O)(=O)c1c(C)[nH]c(=O)[nH]c1=O)C12CC3CC(CC(C3)C1)C2 (stereo unspecified)	none
Cc1nn(Cc2c(Cl)cccc2Cl)c(C)c1NC(=O)c1cc(C(C)C)on1	V1R ag counter 27 | V1R ag confirm inactive | OXTR counter inactive
COc1ccccc1N1C(=O)c2cccc3c(C(=O)O)ccc(c23)C1=O	none
O=C(c1ccccc1NS(=O)(=O)c1ccc(Cl)cc1)N1CCc2ccccc21	V1R ag counter 21.4 | V1R ag confirm inactive | OXTR counter inactive
COc1ccc(NC(=O)CN2C(=O)/C(=C3\SC(=S)N(C4CCS(=O)(=O)C4)C3=O)c3ccccc32)cc1 (stereo unspecified)	V1R ag counter 22.3 | V1R ag confirm inactive | OXTR counter inactive
CCC1CCCCN1CCCNC(=O)c1ccc(N2CCOCC2)c(NS(=O)(=O)c2ccc(OC)cc2)c1 (stereo unspecified)	V1R ag counter 21 | V1R ag confirm inactive | OXTR counter inactive
CC(=O)Nc1ccc(N2CCN(c3ccc(C(F)(F)F)cn3)CC2)nc1	V1R ag counter 25.0 | V1R ag confirm inactive | OXTR counter inactive
Nc1nc(-c2ccccn2)nc(N)c1Cc1ccc(Cl)cc1Cl	V1R ag counter 21.6 | V1R ag confirm inactive | OXTR counter inactive
CC1=NN(c2ccc(Cl)cc2)C(=O)C1C(c1cccc(O)c1)c1c(C)[nH]n(-c2ccc(Cl)cc2)c1=O (stereo unspecified)	V1R ag counter 20.5 | V1R ag confirm inactive | OXTR counter inactive
Cc1ccc(CN2CC(C(=O)NCCC3=CCCCC3)CC2=O)cc1 (stereo unspecified)	none (no result: zfTRPN1 agonist, TRPML3 agonist)
CCOC(=O)C1CC2CC(C1)CN(C(=O)C1CCCCC1)C2 (stereo unspecified)	none
CC1=C(C(=O)Nc2ccc(C(=O)NC(C)c3ccccc3)cc2)SCCO1 (stereo unspecified)	none (no result: zfTRPN1 agonist, TRPML3 agonist)
CCOc1cccc(C2/C(=C(/O)c3ccc4c(c3)CC(C)O4)C(=O)C(=O)N2Cc2cccnc2)c1 (stereo unspecified)	none (no result: zfTRPN1 agonist, TRPML3 agonist)
Cc1c(NC(=O)CSc2ccccc2F)c(=O)n(-c2ccccc2)n1C	none
CC(C)(CNCc1ccccc1)NS(=O)(=O)c1ccc(Cl)cc1	none (no result: zfTRPN1 agonist, TRPML3 agonist)
COC(=O)c1cc(CNC(=O)c2ccc(S(=O)(=O)N(C)c3ccccc3)cc2)ccc1OC	V1R ag counter 24 (no result: zfTRPN1 agonist, TRPML3 agonist) | V1R ag confirm inactive | OXTR counter inactive
Cc1ccc(SCC(=O)Nc2ccc(F)cc2[N+](=O)[O-])cc1C	none
Cc1ccc(NCc2nnc(SCC(=O)c3ccc4c(c3)OCCO4)o2)c(C)c1	none
CCCn1c(SCC(=O)Nc2cccc(F)c2)nc(O)cc1=O	V1R ag counter 26 (no result: zfTRPN1 agonist, TRPML3 agonist) | V1R ag confirm inactive | OXTR counter inactive
COc1ccccc1CN1C[C@@H]2C[C@@H](c3[nH]c4c(C)cccc4c3C)N3CCC[C@@]23C1=O	V1R ag counter 35.0 | V1R ag confirm inactive | OXTR counter inactive
Cc1ccc(C)c(C(C)NC(=S)NCc2ccc(F)cc2)c1 (stereo unspecified)	V1R ag counter 24 (no result: zfTRPN1 agonist, TRPML3 agonist) | V1R ag confirm inactive | OXTR counter inactive
O=C(CCC(=O)N1CCN(c2ccc(C(F)(F)F)cn2)CC1)c1cccs1	none (no result: zfTRPN1 agonist, TRPML3 agonist)
Cc1ccc2nc(-c3ccccc3)c(CC(=O)O)c(C(=O)O)c2c1	none
COc1ccc(NS(=O)(=O)c2cccc(C(=O)OCC(=O)N3CCN(c4ccc(OC)cc4)CC3)c2)cc1	none (no result: zfTRPN1 agonist, TRPML3 agonist)
O=C(CCCC(=O)NCC1CCCO1)NCC1CCCO1 (stereo unspecified)	V1R ag counter 20.3 | V1R ag confirm inactive | OXTR counter inactive
CCOC(=O)C(CC(=O)O)=C(c1ccccc1)c1ccccc1	V1R ag counter 20.9 (no result: zfTRPN1 agonist, TRPML3 agonist) | V1R ag confirm inactive | OXTR counter inactive
CCCCCC(O)(c1ccc(OC)cc1)C(CN1CCOCC1)c1ccccc1 (stereo unspecified)	V1R ag counter 24 (no result: zfTRPN1 agonist, TRPML3 agonist) | V1R ag confirm inactive | OXTR counter inactive
CCS(=O)(=O)N1CCC(C(=O)N2CCOCC2)CC1	none
